Shown are actives, neighbours in structure and some others; about 3.7% of the full set was active somewhere.
MT stabilize HCS = microtubule stabilizers in HeLa cells, primary screen, imaging, high-content imaging | HeLa tubulin immunostaining HCS, 24 h; share of cells brighter than vehicle mean+2SD | % tubulin-high responders, % at 10 µM | actives 0.83% (n = 200,000);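 active = plate Z-score above 3 for both tubulin-high and condensed-nucleus cell shares, with cell loss under 80%, at 10 µM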;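 note: anti alpha tubulin signal scored within the nucleus-defined area of each cell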
Redox H2O2 prof = compounds producing H2O2 with reducing agent – biochemical, NIH compound library profiling, artefact control for MLSCN library redox annotation, primary screen; DTT-dependent redox cycling H2O2, phenol red/HRP absorbance; 100% = 100 µM peroxide control, 0% = buffer; activation, % at 10 µM; actives 0.03% (n = 200,000);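 active = activation of at least 50% relative to the plate's high and low controls in the primary single-dose screen; inactive = activation below 50%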;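 note: compound incubated with DTT at 0.8 mM final as the reducing agent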
bCat nuc transl = modulators of beta-catenin nuclear translocation, primary screen, imaging, HeLa cells, immunofluorescence, high-content. nuclear translocation activity, % at 5 µM. actives 0.3% (n = 190,000);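 active = nuclear translocation activity above 50% at 5 µM, with a well cell count of 50 or more; inconclusive = wells under 50 cells across six images, flagged as toxic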;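 note: per-cell ratio of nuclear to cytoplasmic median beta-catenin stain intensity; plate controls were DMSO negative control for no effect and GSK-3 inhibitor IX positive control for full effect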
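Test system: human HeLa cells, endogenous beta-catenin. Times: 24 h compound exposure, 37°C. Measured by: beta-catenin immunofluorescence imaging with DAPI.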
KCC2 mod = KCC2 cotransporter modulators, thallium flux, primary screen, cell-based, HEK293 KCC2, FluoZin-2 fluorescence, MLSMR; KCC2 cells, thallium flux FluoZin-2 fluorescence; B-score of Tl+ flux slope (higher = more flux/activation; lower = inhibition) at 10 µM; actives 2.2% (n = 190,000);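 active = thallium flux slope and its plate-corrected score both differing from the plate sample mean at a set confidence after two filtering rounds, in either direction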;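 note: slope of fluorescence scaled to starting intensity during 10 to 20 s after thallium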
ROMK primary = ROMK potassium channel modulators, primary screen, cell-based, thallium flux, MLSMR library; ATP-sensitive inward rectifier potassium channel 1 (Homo sapiens), P48048; Tet-inducible ROMK, thallium flux fluorescence; actives lie on both sides; B-score at 10 µM; actives 2% (n = 130,000); AID 1918, 2009;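 active = signal ratio slope over the read window, or its plate-corrected B-score, at least 3 SD from the plate mean, either direction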;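 note: B-score of the F/F0 ratio slope over 7 to 12 s after thallium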
Target sequence (P48048 whole entry, looked up): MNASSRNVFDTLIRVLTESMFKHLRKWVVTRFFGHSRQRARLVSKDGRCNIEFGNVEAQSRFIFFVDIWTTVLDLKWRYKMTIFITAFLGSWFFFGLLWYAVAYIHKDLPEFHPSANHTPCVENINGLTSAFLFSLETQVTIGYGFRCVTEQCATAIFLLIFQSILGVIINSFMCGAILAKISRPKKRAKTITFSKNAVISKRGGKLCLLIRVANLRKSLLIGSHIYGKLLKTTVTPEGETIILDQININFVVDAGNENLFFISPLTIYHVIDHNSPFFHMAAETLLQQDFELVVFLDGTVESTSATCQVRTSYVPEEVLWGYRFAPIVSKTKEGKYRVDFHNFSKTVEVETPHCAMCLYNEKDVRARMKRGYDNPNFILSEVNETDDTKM
KCC2 sec1 = KCC2 modulators in sodium-free buffer, confirmation, cell-based, HEK293 KCC2, thallium flux, secondary assay | shares compounds with KCC2 mod | FluoZin2 fluorescence; active compounds read high | normalised thallium flux (F/F0 slope) at 10 µM | actives 15% (n = 3,700) | AID 1713, 2009;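 active = thallium flux slope above the same plate's solvent-only control mean plus 3 SD; inconclusive = the two replicate wells disagree; inactive = no significant difference from solvent-only control wells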
KCC2 bumet counter = thallium flux persisting under bumetanide in KCC2 cells, confirmation, counter-screen for KCC2 modulator project, cell-based, HEK293 KCC2, FluoZin2, secondary assay 3; shares compounds with KCC2 mod; HEK293-KCC2 + bumetanide/ouabain; active compounds read high; normalized thallium flux at 10 µM; actives 49% (n = 3,700); AID 1714, 2009;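 active = thallium entry rate above the same plate's blocked-transporter control wells by more than 3 SD; inconclusive = the two repeat wells disagree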;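 note: raw slope of fluorescence over initial fluorescence between 10 and 20 s after thallium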
KCC2 secondary2 = KCC2 modulators without ouabain present, confirmation, cell-based, HEK293 KCC2, thallium flux, FluoZin2, secondary assay 2; thallium flux FluoZin2 fluorescence; actives lie on both sides; F/F0 rise rate, 10–20 s post-thallium; normalized thallium flux at 10 µM; actives 23% (n = 3,700); AID 1715, 2009; shares compounds with KCC2 mod;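 active = thallium flux slope more than 3 SD above or below the plate's solvent-only control mean, mostly below; inconclusive = the two repeat wells disagreed; inactive = no significant shift from solvent-only controls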;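 note: raw slope with 0.1% DMSO as baseline and bumetanide as block control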
HEK293 Tl flux = thallium flux modulation in parental HEK cells, confirmation, counter-screen for KCC2 modulator project, cell-based, counterscreen 1 | shares compounds with KCC2 mod | HEK293 parental cells, thallium flux FluoZin2, ouabain; baseline-ratio fluorescence slope, 10–20 s after thallium | thallium flux rate (normalised fluorescence) at 10 µM | actives 46% (n = 3,700);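 active = thallium flux rate significantly above the same plate's solvent-only control wells, beyond their mean plus 3 SD; inconclusive = the two replicate wells gave conflicting results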
KCC2 retest ouab = KCC2 inhibitors and activators, ouabain retest, confirmation, HEK-KCC2 cells; shares compounds with KCC2 mod; HEK293-KCC2, thallium flux FluoZin2 fluorescence; bidirectional: low = inhibitor, high = activator; raw Tl+ flux slope (below DMSO = inhibition, above = activation) at 10 µM; actives 48% (n = 3,700); AID 1717, 2009;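 active = thallium flux slope beyond 3 SD from same-plate DMSO control mean in most replicates, usually higher, sometimes lower; inconclusive = repeat tests gave conflicting results; inactive = no significant difference from controls in most replicates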;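 note: slope of initial-normalized fluorescence between seconds 10 and 20 after thallium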
HEK293 Tl flux2 = native HEK Tl+ uptake effects, second counter-screen – HEK cells, counterscreen 2, counter-screen for KCC2 modulator project, confirmation; HEK293 parental, thallium flux FluoZin-2 fluorescence slope; thallium flux slope at 10 µM; shares compounds with KCC2 mod; AID 1718, 2009; actives 33% (n = 3,700);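 active = thallium flux slope above the same plate's solvent-control mean plus 3 SD in both duplicate wells; inconclusive = duplicate wells that disagreed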;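 note: run without ouabain in cells lacking the KCC2 cotransporter; slope of fluorescence scaled to its starting value between 10 and 20 s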
* marks the source's active call; other numbers are inactive results; ? = inconclusive; nt = not tested or not shown.

SMILES	MT stabilize HCS	Redox H2O2 prof	bCat nuc transl	KCC2 mod	ROMK primary	KCC2 sec1	KCC2 bumet counter	KCC2 secondary2	HEK293 Tl flux	KCC2 retest ouab	HEK293 Tl flux2
Cc1cc(/C=C2/C(=O)N(C)C(=S)N2C)c(C)n1C1CC1	3	0	-5	-0.046	-1	nt	nt	nt	nt	nt	nt
CC1=C(C(=O)Nc2ccccc2)C(c2cccnc2)n2ncnc2N1 (stereo not drawn)	2	1	1	0.024	-0.64	nt	nt	nt	nt	nt	nt
CCOCCCNC(=O)C(NC(=O)c1ccccc1O)c1ccc(Cl)cc1 (stereo not drawn)	3	-2	-1	-0.097	0.31	nt	nt	nt	nt	nt	nt
Cc1nc(N2CCOCC2)c2c3c(sc2n1)CCC3	2	0	-2	14*	0.77	0.0099	0.017*	0.033	0.016*	0.032*	0.011*
S=c1nc(-c2ccc(Br)cc2)[nH]c2ccccc12	nt	nt	-1	93*	nt	0.047*	0.13*	0.078*	0.12*	0.11*	0.092*
S=c1[nH]nc(Cc2cccs2)n1-c1ccccc1	1	0	0	0.41	nt	nt	nt	nt	nt	nt	nt
COC(=O)C1=C(C)N(CCCC(=O)O)C(=O)NC1c1cc2c(cc1[N+](=O)[O-])OCO2 (stereo not drawn)	2	0	0	3.7*	0.013	0.0068	?	0.028	0.0073	0.018	0.0098
O=C(CSc1nnc(Cc2ccccc2)o1)c1cc(F)ccc1F	3	0	-2	-7.1*	-0.17	0.0039*	0.0046	0.02*	?	0.012*	0.0099
COc1ccc(OC)c(-n2nnnc2SCC(=O)NCCc2ccccc2)c1	6	0	-1	nt	0.015	0.0066	0.0051	?	0.0073	0.017	0.011
CCn1c(SCc2nc3ccccc3s2)nnc1-c1ccccc1	2	0	nt	0.21	-0.48	nt	nt	nt	nt	nt	nt
O=C(NC1(C(F)(F)F)N=C2SCCN2C1=O)c1ccccc1F (stereo not drawn)	nt	nt	-1	-0.037	nt	nt	nt	nt	nt	nt	nt
O=C1/C(=C\c2ccco2)NC(=S)N1c1ccccc1	3	0	2	15*	-0.25	0.015*	0.033*	0.034	0.018*	?	0.013*
CC1CC(C)CN(C(=O)CCCn2c(=S)[nH]c3ccccc3c2=O)C1 (stereo not drawn)	5	1	0	5.4*	-1.4	0.0054	0.029*	0.035	0.011*	?	?
O=C(Nc1nc(-c2ccccc2)cs1)C1CCCO1 (stereo not drawn)	1	0	nt	-2	-0.2	nt	nt	nt	nt	nt	nt
O=C(Cn1cnc2ccccc2c1=O)Nc1nnc(SCc2ccc(Cl)cc2)s1	nt	nt	1	0.49	nt	nt	nt	nt	nt	nt	nt
CCCSc1nnc2n(C)c(=O)c3c4c(sc3n12)CCC4	3	-2	0	-0.38	nt	nt	nt	nt	nt	nt	nt
CC12CCC(=O)N1C(C(=O)OCC(=O)Nc1ccc(Cl)c(Cl)c1)CS2 (stereo not drawn)	3	0	0	-0.39	-2.3	nt	nt	nt	nt	nt	nt
O=C(NCCc1ccccc1)C1CCCN1S(=O)(=O)c1ccccc1 (stereo not drawn)	4	-2	0	0.049	-1	nt	nt	nt	nt	nt	nt
O=C(/C=C/c1cccc(F)c1)c1ccc(N2CCOCC2)cc1	nt	nt	0	-0.71	nt	nt	nt	nt	nt	nt	nt
CCOC(=O)N1CCN(C(=S)NC(=O)c2ccc(Br)cc2)CC1	2	-2	0	17*	0.66	0.023*	0.059*	0.035	?	0.025	0.013*
CC(=O)Nc1ccc(NC(=O)c2ccc(CSc3ccccc3)o2)cc1	3	0	1	-4.1*	-0.51	0.0062	0.0072	0.025*	0.0071	0.015*	?
CN1CCC(=NNC(=O)CSc2ccc(Cl)cc2)CC1	2	-1	-2	1.3	-0.14	nt	nt	nt	nt	nt	nt
COc1ccccc1NC(=O)CSc1nnc(CCC(=O)Nc2ccccc2F)n1C	nt	nt	1	-0.9	nt	nt	nt	nt	nt	nt	nt
CCC(C)n1c(SCc2ccc([N+](=O)[O-])cc2)nc2ccsc2c1=O (stereo not drawn)	3	0	-1	-2.7	1.8	nt	nt	nt	nt	nt	nt
Cc1cc(C)c(NC(=S)NC(=O)c2c(Cl)c(C)nn2C)c([N+](=O)[O-])c1	5	0	-1	42*	0.74	0.019*	0.16*	?	0.047*	0.061*	0.016*
SMILES	MT stabilize HCS	Redox H2O2 prof	bCat nuc transl	KCC2 mod	ROMK primary	KCC2 sec1	KCC2 bumet counter	KCC2 secondary2	HEK293 Tl flux	KCC2 retest ouab	HEK293 Tl flux2
Cc1nn(-c2ccc(F)cc2)c(Cl)c1/C=C(\CC(=O)O)c1nc2ccccc2s1	3	1	nt	-6.8*	nt	0.0088	0.0067	?	0.0066	0.013*	0.0098
COc1ccc(-c2cc(C(=O)c3c(N)n(C)c(=O)n(C)c3=O)c3ccccc3n2)cc1	nt	nt	2	0.0076	nt	nt	nt	nt	nt	nt	nt
COC(=O)c1ccc(Nc2c([N+](=O)[O-])c(=O)oc3ccccc23)cc1	nt	nt	0	-4.5*	0.51	0.0085	?	0.029	?	0.027*	?
Cc1c(C#N)c(NC(=O)CCl)n(Cc2ccc(F)cc2)c1C	6	-2	-1	0.88	0.08	nt	nt	nt	nt	nt	nt
COc1ccc(-c2cc(C(=O)NCc3cccs3)no2)cc1	nt	nt	1	0.63	0.78	nt	nt	nt	nt	nt	nt
CCNc1nc(OC)nc(Oc2ccc(C(=O)OC)cc2)n1	1	0	0	-0.38	nt	nt	nt	nt	nt	nt	nt
